Assay results from ChEMBL document CHEMBL4689842, “EUbOPEN Chemogenomics Library wave 1” (2021).

Tested on: HEK-293T
Test: Multiplex assay against HEK293T;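 as to Population Tubulin-Different-Phenotype (%): share of the cells with healthy nuclei that show this phenotype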
Assay type: toxicity, cell-based
Details: human
Method in brief: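 Live cells were stained at seeding with Hoechst33342, BioTracker Green Microtubule Cytoskeleton Dye, MitoTracker Red and Annexin V Alexa Fluor 680, then imaged on a CQ1 microscope at 37°C and 5% CO2 after compound addition. CellPathfinder machine-learning gating split cells into Hoechst high-intensity objects or normal cells. Normal cells were split into healthy, pyknosed or fragmented nuclei, and pyknosed cells into mitotic or apoptotic. Tubulin, mitochondrial-mass and membrane-permeability phenotypes are per cents of healthy-nucleus cells.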

[1] = 12 h, 1 µM, compound concentration 1 uM, replicate 1
[2] = 12 h, 1 µM, compound concentration 1 uM, replicate 2
[3] = 12 h, 10 µM, compound concentration 10 uM, replicate 1
[4] = 12 h, 10 µM, compound concentration 10 uM, replicate 2
[5] = 24 h, 1 µM, compound concentration 1 uM, replicate 1
[6] = 24 h, 1 µM, compound concentration 1 uM, replicate 2
[7] = 24 h, 10 µM, compound concentration 10 uM, replicate 1
[8] = 24 h, 10 µM, compound concentration 10 uM, replicate 2
[9] = 48 h, 1 µM, compound concentration 1 uM, replicate 1
[10] = 48 h, 1 µM, compound concentration 1 uM, replicate 2
[11] = 48 h, 10 µM, compound concentration 10 uM, replicate 1
[12] = 48 h, 10 µM, compound concentration 10 uM, replicate 2

In the case of `Cc1ccc2c(c1)c1c(n2CCc2ccc(C)nc2)CCN(C)C1` [LATREPIRDINE], the “Population Apoptotic (%)” value [1] is reported as 65%, the “Population Fragmented Nuclei (%)” value [1] is reported as 9% and the “Population Healthy Nuclei (%)” value [1] is reported as 39%. The “Population Hoechst High Intensity Objects (%)” value [1] was 14%, the “Population Membrane Permeable-Phenotype (%)” value [1] was 0% and the “Population Mitochondria Different-Phenotype (%)” value [1] was 97%. For the same compound, the “Population Mitotic Cells (%)” value [1] was 34%, the “Population Normal (%)” value [1] was 85% and the “Population Pyknosed Nuclei (%)” value [1] was 51%. The “Population Tubulin-Different-Phenotype (%)” value [1] was 85%, the “Total Cell Count” value [1] was 246 and the “Population Apoptotic (%)” value [2] was 28%. The “Population Fragmented Nuclei (%)” value [2] was 6%, the “Population Healthy Nuclei (%)” value [2] was 38% and the “Population Hoechst High Intensity Objects (%)” value [2] was 2%. For the same compound, the “Population Membrane Permeable-Phenotype (%)” value [2] was 7%, the “Population Mitochondria Different-Phenotype (%)” value [2] was 64% and the “Population Mitotic Cells (%)” value [2] was 71%. For the same compound, the “Population Normal (%)” value [2] was 97%, the “Population Pyknosed Nuclei (%)” value [2] was 54% and the “Population Tubulin-Different-Phenotype (%)” value [2] was 39%. The “Total Cell Count” value [2] was 209, the “Population Apoptotic (%)” value [3] was 89% and the “Population Fragmented Nuclei (%)” value [3] was 30%. The “Population Healthy Nuclei (%)” value [3] was 12%, the “Population Hoechst High Intensity Objects (%)” value [3] was 24% and the “Population Membrane Permeable-Phenotype (%)” value [3] was 8%. For the same compound, the “Population Mitochondria Different-Phenotype (%)” value [3] was 95%, the “Population Mitotic Cells (%)” value [3] was 10% and the “Population Normal (%)” value [3] was 75%. The “Population Pyknosed Nuclei (%)” value [3] was 57%, the “Population Tubulin-Different-Phenotype (%)” value [3] was 91% and the “Total Cell Count” value [3] was 251. The “Population Apoptotic (%)” value [4] was 91%, the “Population Fragmented Nuclei (%)” value [4] was 5% and the “Population Healthy Nuclei (%)” value [4] was 13%. For the same compound, the “Population Hoechst High Intensity Objects (%)” value [4] was 4%, the “Population Mitochondria Different-Phenotype (%)” value [4] was 96% and the “Population Mitotic Cells (%)” value [4] was 8%. For the same compound, the “Population Normal (%)” value [4] was 95%, the “Population Pyknosed Nuclei (%)” value [4] was 80% and the “Population Tubulin-Different-Phenotype (%)” value [4] was 96%. The “Total Cell Count” value [4] was 194, the “Population Apoptotic (%)” value [5] was 55% and the “Population Fragmented Nuclei (%)” value [5] was 7%. For the same compound, the “Population Healthy Nuclei (%)” value [5] was 42%, the “Population Hoechst High Intensity Objects (%)” value [5] was 14% and the “Population Membrane Permeable-Phenotype (%)” value [5] was 1%. For the same compound, the “Population Mitochondria Different-Phenotype (%)” value [5] was 96%, the “Population Mitotic Cells (%)” value [5] was 44% and the “Population Normal (%)” value [5] was 85%. For the same compound, the “Population Pyknosed Nuclei (%)” value [5] was 50%, the “Population Tubulin-Different-Phenotype (%)” value [5] was 87% and the “Total Cell Count” value [5] was 276. For the same compound, the “Population Apoptotic (%)” value [6] was 29%, the “Population Fragmented Nuclei (%)” value [6] was 5% and the “Population Healthy Nuclei (%)” value [6] was 55%. For the same compound, the “Population Hoechst High Intensity Objects (%)” value [6] was 4%, the “Population Membrane Permeable-Phenotype (%)” value [6] was 11% and the “Population Mitochondria Different-Phenotype (%)” value [6] was 55%. The “Population Mitotic Cells (%)” value [6] was 70%, the “Population Normal (%)” value [6] was 95% and the “Population Pyknosed Nuclei (%)” value [6] was 39%. The “Population Tubulin-Different-Phenotype (%)” value [6] was 47%, the “Total Cell Count” value [6] was 271 and the “Population Apoptotic (%)” value [7] was 90%. The “Population Fragmented Nuclei (%)” value [7] was 35%, the “Population Healthy Nuclei (%)” value [7] was 16% and the “Population Hoechst High Intensity Objects (%)” value [7] was 24%. The “Population Membrane Permeable-Phenotype (%)” value [7] was 6%, the “Population Mitochondria Different-Phenotype (%)” value [7] was 96% and the “Population Mitotic Cells (%)” value [7] was 9%. For the same compound, the “Population Normal (%)” value [7] was 75%, the “Population Pyknosed Nuclei (%)” value [7] was 47% and the “Population Tubulin-Different-Phenotype (%)” value [7] was 93%. For the same compound, the “Total Cell Count” value [7] was 242, the “Population Apoptotic (%)” value [8] was 93% and the “Population Fragmented Nuclei (%)” value [8] was 5%. The “Population Hoechst High Intensity Objects (%)” value [8] was 6%, the “Population Membrane Permeable-Phenotype (%)” value [8] was 2% and the “Population Mitochondria Different-Phenotype (%)” value [8] was 97%. For the same compound, the “Population Mitotic Cells (%)” value [8] was 6%, the “Population Normal (%)” value [8] was 93% and the “Population Pyknosed Nuclei (%)” value [8] was 77%. The “Population Tubulin-Different-Phenotype (%)” value [8] was 94%, the “Total Cell Count” value [8] was 220 and the “Population Apoptotic (%)” value [9] was 59%. The “Population Fragmented Nuclei (%)” value [9] was 11%, the “Population Healthy Nuclei (%)” value [9] was 61% and the “Population Hoechst High Intensity Objects (%)” value [9] was 10%. For the same compound, the “Population Membrane Permeable-Phenotype (%)” value [9] was 2%, the “Population Mitochondria Different-Phenotype (%)” value [9] was 62% and the “Population Mitotic Cells (%)” value [9] was 40%. For the same compound, the “Population Normal (%)” value [9] was 89%, the “Population Pyknosed Nuclei (%)” value [9] was 27% and the “Population Tubulin-Different-Phenotype (%)” value [9] was 67%. The “Total Cell Count” value [9] was 332, the “Population Apoptotic (%)” value [10] was 32% and the “Population Fragmented Nuclei (%)” value [10] was 6%. The “Population Healthy Nuclei (%)” value [10] was 77%, the “Population Hoechst High Intensity Objects (%)” value [10] was 3% and the “Population Membrane Permeable-Phenotype (%)” value [10] was 8%. The “Population Mitochondria Different-Phenotype (%)” value [10] was 23%, the “Population Mitotic Cells (%)” value [10] was 67% and the “Population Normal (%)” value [10] was 96%. For the same compound, the “Population Pyknosed Nuclei (%)” value [10] was 16%, the “Population Tubulin-Different-Phenotype (%)” value [10] was 40% and the “Total Cell Count” value [10] was 413. For the same compound, the “Population Apoptotic (%)” value [11] was 86%, the “Population Fragmented Nuclei (%)” value [11] was 41% and the “Population Healthy Nuclei (%)” value [11] was 21%. For the same compound, the “Population Hoechst High Intensity Objects (%)” value [11] was 24%, the “Population Mitotic Cells (%)” value [11] was 13% and the “Population Normal (%)” value [11] was 75%. For the same compound, the “Population Pyknosed Nuclei (%)” value [11] was 37%, the “Population Tubulin-Different-Phenotype (%)” value [11] was 94% and the “Total Cell Count” value [11] was 246. For the same compound, the “Population Apoptotic (%)” value [12] was 87%, the “Population Fragmented Nuclei (%)” value [12] was 2% and the “Population Healthy Nuclei (%)” value [12] was 42%. The “Population Hoechst High Intensity Objects (%)” value [12] was 13%, the “Population Membrane Permeable-Phenotype (%)” value [12] was 2% and the “Population Mitochondria Different-Phenotype (%)” value [12] was 97%. For the same compound, the “Population Mitotic Cells (%)” value [12] was 12%, the “Population Normal (%)” value [12] was 86% and the “Population Pyknosed Nuclei (%)” value [12] was 55%. The “Population Tubulin-Different-Phenotype (%)” value [12] was 90% and the “Total Cell Count” value [12] was 198.
